Assay results taken from ChEMBL document CHEMBL5058577, “EUbOPEN Chemogenomics Library 2 (Multiplex)” (2022).

System: Fibroblast
Assay: Multiplex assay against human fibroblast
Assay type: toxicity, cell-based
Summary of the method: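 On a CQ1 microscope at 37°C and 5% CO2, live cells were imaged after compound addition. They had been stained at seeding with Hoechst33342, BioTracker Green Microtubule Cytoskeleton Dye, MitoTracker Red and Annexin V Alexa Fluor 680. CellPathfinder machine-learning gating assigned cells to Hoechst high-intensity objects or normal cells, normal cells to healthy, pyknosed or fragmented nuclei, and pyknosed cells to mitotic or apoptotic. Tubulin, mitochondrial-mass and membrane-permeability phenotypes are per cents of healthy-nucleus cells.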

[1] = 12 h, 1 µM, compound concentration 1 uM, replicate 1
[2] = 12 h, 1 µM, compound concentration 1 uM, replicate 2
[3] = 12 h, 10 µM, compound concentration 10 uM, replicate 1
[4] = 12 h, 10 µM, compound concentration 10 uM, replicate 2
[5] = 24 h, 1 µM, compound concentration 1 uM, replicate 1
[6] = 24 h, 1 µM, compound concentration 1 uM, replicate 2
[7] = 24 h, 10 µM, compound concentration 10 uM, replicate 1
[8] = 24 h, 10 µM, compound concentration 10 uM, replicate 2
[9] = 48 h, 1 µM, compound concentration 1 uM, replicate 1
[10] = 48 h, 1 µM, compound concentration 1 uM, replicate 2
[11] = 48 h, 10 µM, compound concentration 10 uM, replicate 1
[12] = 48 h, 10 µM, compound concentration 10 uM, replicate 2

Compound: Cn1cc(C(=O)OCC2CCN(CCNS(C)(=O)=O)CC2)c2ccccc21
- Population Apoptotic (%) [1]: 44%
- Population Fragmented Nuclei (%) [1]: 13%
- Population Healthy Nuclei (%) [1]: 71%
- Population Hoechst High Intensity Objects (%) [1]: 1%
- Population Membrane Permeable-Phenotype (%) [1]: 0%
- Population Mitochondria Different-Phenotype (%) [1]: 3%
- Population Mitotic Cells (%) [1]: 55%
- Population Normal (%) [1]: 98%
- Population Pyknosed Nuclei (%) [1]: 14%
- Population Tubulin-Different-Phenotype (%) [1]: 23%
- Total Cell Count [1]: 202
- Population Apoptotic (%) [2]: 33%
- Population Fragmented Nuclei (%) [2]: 21%
- Population Healthy Nuclei (%) [2]: 46%
- Population Hoechst High Intensity Objects (%) [2]: 4%
- Population Membrane Permeable-Phenotype (%) [2]: 9%
- Population Mitochondria Different-Phenotype (%) [2]: 1%
- Population Mitotic Cells (%) [2]: 66%
- Population Normal (%) [2]: 95%
- Population Pyknosed Nuclei (%) [2]: 32%
- Population Tubulin-Different-Phenotype (%) [2]: 37%
- Total Cell Count [2]: 164
- Population Apoptotic (%) [3]: 48%
- Population Fragmented Nuclei (%) [3]: 29%
- Population Healthy Nuclei (%) [3]: 55%
- Population Hoechst High Intensity Objects (%) [3]: 3%
- Population Membrane Permeable-Phenotype (%) [3]: 0%
- Population Mitochondria Different-Phenotype (%) [3]: 9%
- Population Mitotic Cells (%) [3]: 51%
- Population Normal (%) [3]: 96%
- Population Pyknosed Nuclei (%) [3]: 14%
- Population Tubulin-Different-Phenotype (%) [3]: 41%
- Total Cell Count [3]: 207
- Population Apoptotic (%) [4]: 25%
- Population Fragmented Nuclei (%) [4]: 32%
- Population Healthy Nuclei (%) [4]: 51%
- Population Hoechst High Intensity Objects (%) [4]: 5%
- Population Membrane Permeable-Phenotype (%) [4]: 5%
- Population Mitochondria Different-Phenotype (%) [4]: 7%
- Population Mitotic Cells (%) [4]: 75%
- Population Normal (%) [4]: 94%
- Population Pyknosed Nuclei (%) [4]: 16%
- Population Tubulin-Different-Phenotype (%) [4]: 47%
- Total Cell Count [4]: 184
- Population Apoptotic (%) [5]: 31%
- Population Fragmented Nuclei (%) [5]: 13%
- Population Healthy Nuclei (%) [5]: 74%
- Population Hoechst High Intensity Objects (%) [5]: 5%
- Population Membrane Permeable-Phenotype (%) [5]: 0%
- Population Mitochondria Different-Phenotype (%) [5]: 0%
- Population Mitotic Cells (%) [5]: 68%
- Population Normal (%) [5]: 94%
- Population Pyknosed Nuclei (%) [5]: 11%
- Population Tubulin-Different-Phenotype (%) [5]: 23%
- Total Cell Count [5]: 201
- Population Apoptotic (%) [6]: 30%
- Population Fragmented Nuclei (%) [6]: 25%
- Population Healthy Nuclei (%) [6]: 47%
- Population Hoechst High Intensity Objects (%) [6]: 2%
- Population Membrane Permeable-Phenotype (%) [6]: 7%
- Population Mitochondria Different-Phenotype (%) [6]: 6%
- Population Mitotic Cells (%) [6]: 69%
- Population Normal (%) [6]: 97%
- Population Pyknosed Nuclei (%) [6]: 26%
- Population Tubulin-Different-Phenotype (%) [6]: 48%
- Total Cell Count [6]: 168
- Population Apoptotic (%) [7]: 80%
- Population Fragmented Nuclei (%) [7]: 33%
- Population Healthy Nuclei (%) [7]: 53%
- Population Hoechst High Intensity Objects (%) [7]: 5%
- Population Membrane Permeable-Phenotype (%) [7]: 0%
- Population Mitochondria Different-Phenotype (%) [7]: 3%
- Population Mitotic Cells (%) [7]: 20%
- Population Normal (%) [7]: 94%
- Population Pyknosed Nuclei (%) [7]: 13%
- Population Tubulin-Different-Phenotype (%) [7]: 42%
- Total Cell Count [7]: 201
- Population Apoptotic (%) [8]: 41%
- Population Fragmented Nuclei (%) [8]: 40%
- Population Healthy Nuclei (%) [8]: 43%
- Population Hoechst High Intensity Objects (%) [8]: 4%
- Population Membrane Permeable-Phenotype (%) [8]: 3%
- Population Mitochondria Different-Phenotype (%) [8]: 5%
- Population Mitotic Cells (%) [8]: 58%
- Population Normal (%) [8]: 95%
- Population Pyknosed Nuclei (%) [8]: 16%
- Population Tubulin-Different-Phenotype (%) [8]: 52%
- Total Cell Count [8]: 188
- Population Apoptotic (%) [9]: 54%
- Population Fragmented Nuclei (%) [9]: 14%
- Population Healthy Nuclei (%) [9]: 72%
- Population Hoechst High Intensity Objects (%) [9]: 5%
- Population Membrane Permeable-Phenotype (%) [9]: 0%
- Population Mitochondria Different-Phenotype (%) [9]: 1%
- Population Mitotic Cells (%) [9]: 45%
- Population Normal (%) [9]: 94%
- Population Pyknosed Nuclei (%) [9]: 12%
- Population Tubulin-Different-Phenotype (%) [9]: 23%
- Total Cell Count [9]: 197
- Population Apoptotic (%) [10]: 52%
- Population Fragmented Nuclei (%) [10]: 33%
- Population Healthy Nuclei (%) [10]: 54%
- Population Hoechst High Intensity Objects (%) [10]: 4%
- Population Membrane Permeable-Phenotype (%) [10]: 5%
- Population Mitochondria Different-Phenotype (%) [10]: 2%
- Population Mitotic Cells (%) [10]: 47%
- Population Normal (%) [10]: 95%
- Population Tubulin-Different-Phenotype (%) [10]: 43%
- Total Cell Count [10]: 177
- Population Apoptotic (%) [11]: 68%
- Population Fragmented Nuclei (%) [11]: 28%
- Population Healthy Nuclei (%) [11]: 58%
- Population Hoechst High Intensity Objects (%) [11]: 9%
- Population Membrane Permeable-Phenotype (%) [11]: 0%
- Population Mitochondria Different-Phenotype (%) [11]: 9%
- Population Mitotic Cells (%) [11]: 32%
- Population Normal (%) [11]: 90%
- Population Pyknosed Nuclei (%) [11]: 13%
- Population Tubulin-Different-Phenotype (%) [11]: 49%
- Total Cell Count [11]: 199
- Population Apoptotic (%) [12]: 50%
- Population Fragmented Nuclei (%) [12]: 40%
- Population Healthy Nuclei (%) [12]: 46%
- Population Hoechst High Intensity Objects (%) [12]: 6%
- Population Membrane Permeable-Phenotype (%) [12]: 2%
- Population Mitochondria Different-Phenotype (%) [12]: 8%
- Population Mitotic Cells (%) [12]: 50%
- Population Normal (%) [12]: 93%
- Population Pyknosed Nuclei (%) [12]: 12%
- Population Tubulin-Different-Phenotype (%) [12]: 60%
- Total Cell Count [12]: 190
